Published values collected from several papers.
Protocols differ between the studies behind these lines.
Target: Mitogen-activated protein kinase 1 (MAPK1, Homo sapiens, UniProt P28482)

COc1cc2ncnc(Nc3ccc(Oc4ccccc4)c(C)c3C)c2cc1OC  inhibition (enzyme activity, inhibitor; 1 µM): -2%
COc1cccc(-c2cc(=O)c3ccccc3o2)c1N  remaining signal (cell-free assay; 0.5 µM): 97.1%
CO[C@@H](C)c1c(Nc2ccc([C@@H](N(C)C(=O)C3CCS(=O)(=O)CC3)C(F)(F)F)cc2)cnc2cc(Cl)nn12  remaining binding (cell-free assay, competition with immobilised ligand; 1 µM): 100%
Cc1ccc(C(=O)NCc2ccsc2)cc1C#Cc1cn(C(C)C)c2ncnc(N)c12  activity vs control (enzyme activity, inhibitor; 1 µM): 98%
Cc1c(NC(=O)c2cc(C(N)=O)nc3cc(F)ccc23)c(C(F)(F)F)nn1Cc1ccc(C#N)cc1  remaining binding (cell-free assay, competition with immobilised ligand; 1 µM): 100%
COc1cc(Nc2c(C#N)cnc3cc(OCCCN4CCN(C)CC4)c(OC)cc23)c(Cl)cc1Cl  remaining signal (cell-free assay; 0.5 µM): 93.7%
CC(C)c1ccc(NC(=O)c2cccs2)c(-c2nc3ccccc3[nH]c2=O)c1  activity vs control (enzyme activity, inhibitor; 1 µM): 110%
COc1cc(/C=C/C(=O)CC(=O)/C=C/c2ccc(O)c(OC)c2)ccc1O  activity vs control (enzyme activity, inhibitor; 1 µM): 75%
CN(C)C1CCN(CC#Cc2nn(C3CCCC3)c3nc(NCc4ccccc4)ncc23)C1 (stereo not drawn)  inhibition (enzyme activity, inhibitor, FRET; 1 µM): 7%
Cn1c(=O)n(-c2ccc(C(C)(C)C#N)cc2)c2c3cc(-c4cnc5ccccc5c4)ccc3ncc21  remaining activity (enzyme activity, inhibitor; 10 µM): 114%
CN([C@@H]1CCc2c(CC(=O)O)c3cc(S(C)(=O)=O)ccc3n2C1)S(=O)(=O)c1ccc(F)cc1  remaining binding (cell-free assay, competition with immobilised ligand; 1 µM): 77%
CCOc1cc(-c2nncn2C)ccc1Nc1ncc2cc(C)nc(NCC(C)(C)C)c2n1  inhibition (enzyme activity, inhibitor, FRET; 1 µM): < 15%
Nc1nc(NC2CCCCC2)sc1C(=O)c1ccccc1  remaining activity (enzyme activity, inhibitor; 10 µM): 16%
CNc1cccc2cc(C(=O)Nc3ccc(C(=O)O)cc3)c(=O)[nH]c12  inhibition (enzyme activity, inhibitor; 10 µM): 1.3%
COc1cc2ncnc(Nc3ccc(F)c(Cl)c3)c2cc1OCCCN1CCOCC1  remaining signal (cell-free assay; 0.5 µM): 103%
CCC(=O)N[C@H]1CC[C@@H](C(=O)N(C)c2ccc(-c3nc4ccccc4o3)cc2)C1  remaining binding (cell-free assay, competition with immobilised ligand; 1 µM): 76%
Cc1ccc(NC(=O)c2ccc(C)c(C(F)(F)F)c2)cc1C#Cc1nn(C2CCC(O)CC2)c2ncnc(N)c12 (stereo not drawn)  remaining signal (cell-free assay; 10 µM): 108%
Cc1cc(C)c(-n2ccn3nc(-c4cccnc4)cc23)cc1NC(=O)c1cc(C#N)cc(S(F)(F)(F)(F)F)c1  remaining binding (cell-free assay, competition with immobilised ligand; 0.1 µM): 88.1%
O=C(Nc1cnn(-c2csc(C(=O)NC3COC3)c2)c1)Nc1c(F)cccc1Cl  remaining activity (enzyme activity, inhibitor; 5 µM): 85.9%
Cc1noc([C@H]2C[C@@H](c3ccc(C(F)(F)F)cc3)CN(C(=O)N3CCS(=O)(=O)C3)C2)n1  remaining binding (cell-free assay, competition with immobilised ligand; 1 µM): 100%
CCN(CC)CCNC(=O)c1c(C)[nH]c(/C=C2\C(=O)Nc3ccc(F)cc32)c1C  inhibition (enzyme activity, inhibitor; 0.3 µM): -6%
Cc1ccc(C(=O)Nc2ccc(CN3CCN(C)CC3)c(C(F)(F)F)c2)cc1C#Cc1cnc2cccnn12  remaining activity (enzyme activity, inhibitor; 23.5 nM): 100%
FC(F)c1nc2ccccc2n1-c1nc(N2CCOCC2)nc(N2CCOCC2)n1  remaining activity (enzyme activity, inhibitor; 10 µM): 105%
N#CCCc1ccc2c(c1)-c1[nH]c3ccc([N+](=O)[O-])cc3c1CC(=O)N2  remaining signal (cell-free assay; 0.5 µM): 119%
CCN(CC)c1ccc(C2=NNC(=O)CC2C)cc1[N+](=O)[O-] (stereo not drawn)  remaining activity (enzyme activity, inhibitor; 10 µM): 100%
Cc1cc(NC(=O)c2cccc3cc(-c4cccc5[nH]nc(N)c45)ccc23)ccc1F  activity vs control (enzyme activity, inhibitor; 0.1 µM): 100%
O=C1Nc2ccc(Cl)cc2C1=Cc1cc(Cl)c(O)c(Cl)c1  remaining signal (cell-free assay; 0.5 µM): 84.3%
Cc1ccc(Nc2nccc(N(C)c3ccc4c(C)n(C)nc4c3)n2)cc1S(N)(=O)=O  inhibition (enzyme activity, inhibitor; 0.3 µM): -1%
O=C(NCCCC1CCCCC1)c1ccc(CNC(=O)c2cnn(-c3ccccc3)c2C(F)(F)F)cc1  remaining binding (cell-free assay, competition with immobilised ligand; 0.1 µM): 93%
Cc1ccc(NC(=O)c2ccc(CN3CCN(C)CC3)cc2)cc1Nc1nc(-c2cccnc2)cs1  remaining signal (cell-free assay; 0.5 µM): 91.6%
CC(C)(C)c1nc2c(s1)c1nc(N)ncc1c1ccc(NS(=O)(=O)c3c(F)cccc3F)c(F)c12  remaining activity (enzyme activity, inhibitor, radiometric; 1 µM): 99%
Cc1cc(-n2nc(Cc3cc(F)cc(C(F)(F)F)c3)nc2C)ccc1C(N)=O  remaining binding (cell-free assay, competition with immobilised ligand; 1 µM): 100%
COc1cc(Nc2cnc(C#N)c(O[C@H](C)CN(C)C)n2)ncc1-c1cnn(C)c1  remaining activity (enzyme activity, inhibitor, radiometric; 10 µM): 80%
